The IC50 is the concentration at which inhibition is half-maximal. Low readings indicate greater potency, high ones weaker potency. The term Kd denotes the free concentration of one partner at which half of the binding sites on the other are occupied at equilibrium, for simple one-to-one binding. The low end stands for a tighter complex, the high end for a looser complex. Usually ED50 stands for the midpoint of the dose-response relation.

This note sets out measurements from ChEMBL document CHEMBL1123413, “Synthesis and biological evaluation of 1-(1,2-benzisothiazol-3-yl)- and (1,2-benzisoxazol-3-yl)piperazine derivatives as potential antipsychotic agents” (J Med Chem, 1986).

Series [1] can be described thus: Lethal dose after administration in mouse. It is filed as toxicity, organism-based. The following applies: in vivo, read-out: ALD50.
Series [2] is described as follows: Binding affinity against desipramine receptor was measured using radioligand ([3H]desipramine) binding assay. Further details: species or system Rattus norvegicus.
Series [3] has as its target Dopamine receptor. Put plainly: Compound was tested for its effect on dopamine saturation analysis. It is filed as protein assay.
The target of series [4] is D(2) dopamine receptor (Rattus norvegicus, UniProt P61169). Put plainly: In vitro affinity for rat striatal Dopamine receptor D2 labeled with [3H]spiperone.
Chain of D(2) dopamine receptor (P61169 whole entry): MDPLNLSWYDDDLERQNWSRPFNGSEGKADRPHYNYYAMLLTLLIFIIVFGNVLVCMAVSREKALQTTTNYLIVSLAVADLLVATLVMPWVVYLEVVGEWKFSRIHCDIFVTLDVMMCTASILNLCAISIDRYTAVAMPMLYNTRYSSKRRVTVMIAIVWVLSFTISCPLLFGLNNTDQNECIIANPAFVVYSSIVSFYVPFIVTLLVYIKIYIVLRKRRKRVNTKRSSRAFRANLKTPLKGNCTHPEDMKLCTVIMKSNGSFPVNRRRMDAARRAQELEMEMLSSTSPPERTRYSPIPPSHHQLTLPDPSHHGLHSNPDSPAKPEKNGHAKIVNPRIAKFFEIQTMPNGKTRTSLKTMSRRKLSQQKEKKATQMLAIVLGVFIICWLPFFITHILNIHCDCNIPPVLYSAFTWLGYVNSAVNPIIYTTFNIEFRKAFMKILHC
Series [5] deals with GABA-A receptor; anion channel. Put plainly: Inhibition of [3H]muscimol binding to Gamma-aminobutyric acid (GABA-A) receptor. It is filed as protein-complex assay, Rattus norvegicus.
The nature of series [6]: Binding affinity against histamine receptor was measured using radioligand ([3H]-pyrilamine) binding assay.
Series [7] is filed under the species Mus musculus. Kind of series: Compound was tested for inhibition of norepinephrine lethality in mouse. It is filed as functional. The procedure, abridged: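 Groups of 10 nonfasted male mice dosed orally with test compound (initial 100 mg/kg) or vehicle (distilled H2O or 0.5% methocel). Active compounds retested at lower doses, 10 mice/dose, for dose response. ED50 by Berkson's method.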

For series [8], the species on record is Mus musculus. Put plainly: Compound was tested for inhibition of physostigmine lethality in mouse. It is filed as functional. The procedure, abridged:
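Groups of 10 nonfasted male mice dosed orally with test compound (initial 100 mg/kg) or vehicle (distilled H2O or 0.5% methocel). At 30 min, physostigmine given ip at 1.25 mg/kg, and lethality followed for up to 1 h. Active compounds retested at lower doses, 10 mice/dose, for dose response. ED50 by Berkson's method.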

The species entered for series [9] is Mus musculus. Put plainly: Compound was tested for inhibition of spontaneous motor activity in mouse. It is filed as functional.
The species entered for series [10] is Rattus norvegicus. Put plainly: Compound was tested for inhibition of hexobarbatial potentiation in rat. It is filed as functional. The procedure, abridged: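 Hexobarbital sodium (40 mg/kg, ip) was given to nonfasted male rats 15, 30, 60 or 120 min after test drug, or 15 min after vehicle (distilled H2O or 0.5% methocel). Loss of righting reflex of 1-min duration was scored over about 10–15 min. Dose response at peak-effect time used 10 rats/dose; ED50 and fiducial limits by Berkson.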

The species entered for series [11] is Rattus norvegicus. Put plainly: Compound was tested for inhibition of spontaneous motor activity in rat. It is filed as functional.
Series [12] is filed under the species Rattus norvegicus. Put plainly: Compound was tested for its ability to induce catalepsy in rats. It is filed as functional. The procedure, abridged: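 Catalepsy was induced in rats with orally dosed compound as a predictor of extrapyramidal liability. ED50 (mg/kg, po) with fiducial limits by Berkson's method.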
The species named for series [13] is Rattus norvegicus. Kind of series: Compound was tested for inhibition of conditioned avoidance response (CAR ). It is filed as functional. The procedure, abridged:
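Rats trained to avoid an electric shock, test compound given orally, and block of the conditioned avoidance response scored. ED50 (mg/kg, po) with fiducial limits by the method of Berkson.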

Series [14] concerns the target T1, Adrenergic receptor alpha-1 (Rattus norvegicus, UniProt P15823+P23944+P43140).
T1 sequence (P15823 whole entry): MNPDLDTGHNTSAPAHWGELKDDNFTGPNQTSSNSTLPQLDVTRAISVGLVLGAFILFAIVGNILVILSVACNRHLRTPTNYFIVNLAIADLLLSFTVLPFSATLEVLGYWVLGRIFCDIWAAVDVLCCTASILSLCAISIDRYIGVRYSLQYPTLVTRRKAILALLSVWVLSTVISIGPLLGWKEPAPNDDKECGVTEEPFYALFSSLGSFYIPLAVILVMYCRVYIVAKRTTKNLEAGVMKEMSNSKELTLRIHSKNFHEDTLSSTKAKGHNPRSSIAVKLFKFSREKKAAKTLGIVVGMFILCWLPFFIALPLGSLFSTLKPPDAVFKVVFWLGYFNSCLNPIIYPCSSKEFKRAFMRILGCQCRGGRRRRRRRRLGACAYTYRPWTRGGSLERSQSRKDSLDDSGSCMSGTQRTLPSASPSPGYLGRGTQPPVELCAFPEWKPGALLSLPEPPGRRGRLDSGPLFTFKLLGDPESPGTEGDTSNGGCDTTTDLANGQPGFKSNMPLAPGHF
T1 sequence (P23944 whole entry): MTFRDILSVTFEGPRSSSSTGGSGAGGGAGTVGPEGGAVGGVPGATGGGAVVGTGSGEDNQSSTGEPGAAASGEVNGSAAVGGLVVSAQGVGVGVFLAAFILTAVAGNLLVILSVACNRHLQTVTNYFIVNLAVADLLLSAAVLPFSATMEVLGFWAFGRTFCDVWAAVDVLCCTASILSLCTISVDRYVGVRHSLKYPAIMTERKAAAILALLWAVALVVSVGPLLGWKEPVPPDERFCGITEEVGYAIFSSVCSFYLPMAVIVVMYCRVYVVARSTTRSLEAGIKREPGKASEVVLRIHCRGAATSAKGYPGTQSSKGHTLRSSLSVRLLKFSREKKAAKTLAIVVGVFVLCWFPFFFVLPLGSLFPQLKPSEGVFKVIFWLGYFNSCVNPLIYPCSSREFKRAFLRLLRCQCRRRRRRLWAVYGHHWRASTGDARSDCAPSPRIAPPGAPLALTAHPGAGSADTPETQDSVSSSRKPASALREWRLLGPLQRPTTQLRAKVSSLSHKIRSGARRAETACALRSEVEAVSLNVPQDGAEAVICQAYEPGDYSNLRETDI
T1 sequence (P43140 whole entry): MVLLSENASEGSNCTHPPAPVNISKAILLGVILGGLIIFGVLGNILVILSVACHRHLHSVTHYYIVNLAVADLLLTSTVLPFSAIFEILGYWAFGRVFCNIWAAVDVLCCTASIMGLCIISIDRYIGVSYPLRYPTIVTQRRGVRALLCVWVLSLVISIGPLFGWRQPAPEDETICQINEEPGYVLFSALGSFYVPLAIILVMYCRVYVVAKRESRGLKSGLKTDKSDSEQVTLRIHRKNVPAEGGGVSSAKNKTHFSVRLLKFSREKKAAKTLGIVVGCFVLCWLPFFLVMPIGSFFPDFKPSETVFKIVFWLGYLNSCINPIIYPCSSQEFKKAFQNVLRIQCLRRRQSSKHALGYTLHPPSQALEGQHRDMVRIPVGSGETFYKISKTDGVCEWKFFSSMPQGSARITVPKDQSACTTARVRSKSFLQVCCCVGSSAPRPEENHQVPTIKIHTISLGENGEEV

SMILES strings stand for the structures.

Take `Cl.O=C1CC2(CCCC2)CC(=O)N1CCCCN1CCN(c2nsc3ccccc23)CC1` [TIOSPIRONE HYDROCHLORIDE]: the LD50 in series [1] is 1850 mg/kg. The half-inhibitory concentration (IC50) in series [2] was greater than 1000 nM; in [4] it was 8 nM; in [5], greater than 1000 nM; in series [6], 142 nM; in series [14], 47 nM. The compound also registered a Kd in series [3] of 0.3337 nM. Moreover, the median effective dose (ED50) in series [7] worked out at 12.5 mg/kg; in [8], 294 mg/kg; in series [9], 17.3 mg/kg; in series [10] it was 6.7 mg/kg; in series [11], 8.4 mg/kg; in series [12], 84.4 mg/kg. In series [13], the ED50 worked out at 10.5 mg/kg.
